Data on 1 substance can be found in ChEMBL document CHEMBL1125545, “4-Methyl-3-(arylsulfonyl)furoxans: a new class of potent inhibitors of platelet aggregation” (J Med Chem, 1992).

The species entered for the assay is Homo sapiens. Put plainly: Inhibition of arachidonic acid (AA) induced human platelet aggregation. The format is functional. In a few lines: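 Human PRP (pH 7.6; 200g, 15 min at room temperature) with platelet counts matched. Compound in DMSO-ethanol given 5 min before 1 mM arachidonic acid, with a solvent control. Aggregation followed by Born light-transmission aggregometry, IC50 derived from the aggregation traces. At least four repeats, each with platelets from a different donor.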

Broadly, the IC50 is the concentration that inhibits the measured activity by half. A higher IC50 goes with lower potency.

Turning to SODIUM NITROPRUSSIDE, inhibition was half-maximal at 1 µM (IC50).
